From ChEMBL document CHEMBL4118192, “BET bromodomain ligands: Probing the WPF shelf to improve BRD4 bromodomain affinity and metabolic stability” (Bioorg Med Chem, 2018) come the findings set out here.

The test system of series [1] is A498. Put plainly: Growth inhibition of human A498 cells after 48 hrs by SRB assay. The format is functional. Conditions: A498, 48 h. The gist of the method:
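In-house assay. Cells were seeded into 96-well plates at a density for exponential growth and treated with a concentration range for 48 h. They were then fixed in 10% (w/v) TCA and stained with sulforhodamine B. The 50% growth-inhibitory concentration relative to control cells was calculated as the mean of three repeats ± standard deviation.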

The next series concerns SNB-19. Put plainly: Growth inhibition of human SNB19 cells at 10 uM after 48 hrs by sulforhodamine B assay relative to control. The format is functional. The settings on record: SNB-19, 48 h, read-out: GI. The gist of the method: (§1)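 NCI-60 human cancer cell line screen, single-dose pass: cells exposed to 10 μM for 48 h. Cellular protein content read out by sulforhodamine B staining, and growth inhibition expressed relative to untreated control.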

In series [2] the test system is M14. Put plainly: Growth inhibition of human M14 cells at 10 uM after 48 hrs by sulforhodamine B assay relative to control. The format is functional. The settings on record: M14, 48 h, read-out: GI. A digest of the protocol: (§2)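 NCI-60 single-dose screen at 10 μM for 48 h. Percent growth inhibition was measured by sulforhodamine B staining of cellular protein.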

Series [3] concerns A498. Put plainly: Growth inhibition of human A498 cells at 10 uM after 48 hrs by sulforhodamine B assay relative to control. The format is functional. Conditions: A498, 48 h, read-out: GI. A digest of the protocol: as §2
The next series concerns ACHN. Put plainly: Growth inhibition of human ACHN cells at 10 uM after 48 hrs by sulforhodamine B assay relative to control. The format is functional. The settings on record: read-out: GI. A digest of the protocol:
as §2

Another series deals with RXF 393. Put plainly: Growth inhibition of human RXF393 cells at 10 uM after 48 hrs by sulforhodamine B assay relative to control. The format is functional. Conditions: RXF 393, 48 h, read-out: GI. A digest of the protocol:
as §1

The test system of the next series is K562. Put plainly: Growth inhibition of human K562 cells after 48 hrs by sulforhodamine B assay. The format is functional. Conditions: K562, 48 h. The gist of the method: (§3)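 NCI-60 panel screen. Cells were exposed for 48 h at five concentrations between 10 nM and 100 μM. Cellular protein was read by sulforhodamine B staining, and GI50 and total growth inhibition (TGI) concentrations were derived.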

The subject of a further series is NCI-H23. Put plainly: Growth inhibition of human NCI-H23 cells after 48 hrs by sulforhodamine B assay. The settings on record: NCI-H23, 48 h. The format is functional. The gist of the method:
(§4)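 NCI-60 panel follow-up: five concentrations from 10 nM to 100 μM, 48 h exposure. Growth read by sulforhodamine B protein staining. GI50 derived from the concentration-response, with the concentration for total growth inhibition (TGI) also recorded when below 100 μM.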

The subject of the next series is KM12. Put plainly: Growth inhibition of human KM12 cells after 48 hrs by sulforhodamine B assay. The format is functional. Conditions: KM12, 48 h. The gist of the method: as §3
For another series, the system named is SW-620. Put plainly: Growth inhibition of human SW620 cells after 48 hrs by sulforhodamine B assay. The settings on record: SW-620, 48 h. The format is functional. The gist of the method:
(§5)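 NCI-60 panel cells treated at five concentrations from 10 nM to 100 μM for 48 h. Read-out by sulforhodamine B protein stain. GI50 and total growth inhibition (TGI, if below 100 μM) taken from the concentration-response data.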

For series [4], the system named is M14. Put plainly: Growth inhibition of human M14 cells after 48 hrs by sulforhodamine B assay. The format is functional. The settings on record: M14, 48 h. The gist of the method: as §3
The subject of a further series is UACC-62. Put plainly: Growth inhibition of human UACC62 cells after 48 hrs by sulforhodamine B assay. The format is functional. The settings on record: UACC-62, 48 h. The gist of the method: as §5
The test system of the next series is PC-3. Put plainly: Growth inhibition of human PC3 cells after 48 hrs by sulforhodamine B assay. The format is functional. Conditions: PC-3, 48 h. A digest of the protocol: as §4
Another series deals with MDA-MB-468. Put plainly: Growth inhibition of human MDA-MB-468 cells after 48 hrs by sulforhodamine B assay. The format is functional. The settings on record: MDA-MB-468, 48 h. The gist of the method:
as §4

A short description of series [5]: Apparent half life in human liver microsomes at 3 uM. The format is ADME, microsome. Conditions: read-out: t1/2(app).
Series [6] in a line: Intrinsic clearance in human liver microsomes at 3 uM. Conditions: read-out: CLH. The format is ADME, microsome.
In another series the test system is HCC 2998. Put plainly: Growth inhibition of human HCC2998 cells after 48 hrs by sulforhodamine B assay. The format is functional. Conditions: HCC 2998, 48 h. A digest of the protocol: as §3
The next series has as its system Malme-3M. Put plainly: Growth inhibition of human MALME-3M cells after 48 hrs by sulforhodamine B assay. The format is functional. A digest of the protocol:
as §3

Series [7] concerns the target ATPase family AAA domain-containing protein 2B (Homo sapiens) (UniProt Q9ULI0). Put plainly: Inhibition of human partial length ATAD2B (Q955 to R1082 residues) expressed in bacterial expression system assessed as residual activity at 1 uM by BROMOscan assay relative to control.
The target in series [8] is Bromodomain-containing protein 2 (Homo sapiens) (UniProt P25440). Put plainly: Inhibition of human partial length BRD2 bromodomain 1 (K71 to N194 residues) expressed in bacterial expression system assessed as residual activity at 1 uM by BROMOscan assay relative to control.
Bromodomain-containing protein 2 (Homo sapiens), sequence (P25440 whole entry, looked up, the tested form may be a part): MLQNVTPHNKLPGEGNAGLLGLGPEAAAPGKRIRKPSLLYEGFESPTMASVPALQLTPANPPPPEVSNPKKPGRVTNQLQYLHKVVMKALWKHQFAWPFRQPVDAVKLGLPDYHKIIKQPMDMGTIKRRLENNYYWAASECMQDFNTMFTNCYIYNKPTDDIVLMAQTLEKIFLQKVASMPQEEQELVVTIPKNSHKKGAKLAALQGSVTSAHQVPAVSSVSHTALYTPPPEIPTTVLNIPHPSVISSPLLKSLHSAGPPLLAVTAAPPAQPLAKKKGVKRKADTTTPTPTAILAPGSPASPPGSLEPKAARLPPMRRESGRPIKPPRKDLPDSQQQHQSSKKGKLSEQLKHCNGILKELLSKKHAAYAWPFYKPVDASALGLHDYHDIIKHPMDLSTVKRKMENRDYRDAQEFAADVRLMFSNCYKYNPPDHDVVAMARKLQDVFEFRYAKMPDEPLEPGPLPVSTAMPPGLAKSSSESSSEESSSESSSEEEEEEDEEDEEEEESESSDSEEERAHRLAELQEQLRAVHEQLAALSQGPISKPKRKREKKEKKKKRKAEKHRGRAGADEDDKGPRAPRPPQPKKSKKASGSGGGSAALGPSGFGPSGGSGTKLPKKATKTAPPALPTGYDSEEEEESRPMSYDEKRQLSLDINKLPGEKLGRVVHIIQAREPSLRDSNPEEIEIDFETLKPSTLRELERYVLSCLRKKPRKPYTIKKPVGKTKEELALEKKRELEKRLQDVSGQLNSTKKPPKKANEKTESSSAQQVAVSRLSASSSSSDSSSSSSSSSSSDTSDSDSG
The target in series [9] is T1, Bromodomain-containing protein 4 (Homo sapiens, UniProt O60885). Put plainly: Inhibition of human partial length BRD4 bromodomain 1 (N44 to E168 residues) expressed in bacterial expression system assessed as residual activity at 1 uM by BROMOscan assay relative to control.
In series [10] the target is T1, Bromodomain-containing protein 4. Put plainly: Inhibition of human partial length BRD4 bromodomain 2 (K333 to E460 residues) expressed in bacterial expression system assessed as residual activity at 1 uM by BROMOscan assay relative to control.
Series [11] has as its target Bromodomain-containing protein 9 (Homo sapiens) (UniProt Q9H8M2). Put plainly: Inhibition of human partial length BRD9 (R130 to V259 residues) expressed in bacterial expression system assessed as residual activity at 1 uM by BROMOscan assay relative to control.
The target in series [12] is Bromodomain testis-specific protein (Homo sapiens) (UniProt Q58F21). Put plainly: Inhibition of human partial length BRDT bromodomain 1 (N21 to E137 residues) expressed in bacterial expression system assessed as residual activity at 1 uM by BROMOscan assay relative to control.
The target in a further series is Peregrin (Homo sapiens) (UniProt P55201). Put plainly: Inhibition of human partial length BRPF1 (E627 to G740 residues) expressed in bacterial expression system assessed as residual activity at 1 uM by BROMOscan assay relative to control.
Peregrin (Homo sapiens), sequence (P55201 whole entry, the tested form may be a part): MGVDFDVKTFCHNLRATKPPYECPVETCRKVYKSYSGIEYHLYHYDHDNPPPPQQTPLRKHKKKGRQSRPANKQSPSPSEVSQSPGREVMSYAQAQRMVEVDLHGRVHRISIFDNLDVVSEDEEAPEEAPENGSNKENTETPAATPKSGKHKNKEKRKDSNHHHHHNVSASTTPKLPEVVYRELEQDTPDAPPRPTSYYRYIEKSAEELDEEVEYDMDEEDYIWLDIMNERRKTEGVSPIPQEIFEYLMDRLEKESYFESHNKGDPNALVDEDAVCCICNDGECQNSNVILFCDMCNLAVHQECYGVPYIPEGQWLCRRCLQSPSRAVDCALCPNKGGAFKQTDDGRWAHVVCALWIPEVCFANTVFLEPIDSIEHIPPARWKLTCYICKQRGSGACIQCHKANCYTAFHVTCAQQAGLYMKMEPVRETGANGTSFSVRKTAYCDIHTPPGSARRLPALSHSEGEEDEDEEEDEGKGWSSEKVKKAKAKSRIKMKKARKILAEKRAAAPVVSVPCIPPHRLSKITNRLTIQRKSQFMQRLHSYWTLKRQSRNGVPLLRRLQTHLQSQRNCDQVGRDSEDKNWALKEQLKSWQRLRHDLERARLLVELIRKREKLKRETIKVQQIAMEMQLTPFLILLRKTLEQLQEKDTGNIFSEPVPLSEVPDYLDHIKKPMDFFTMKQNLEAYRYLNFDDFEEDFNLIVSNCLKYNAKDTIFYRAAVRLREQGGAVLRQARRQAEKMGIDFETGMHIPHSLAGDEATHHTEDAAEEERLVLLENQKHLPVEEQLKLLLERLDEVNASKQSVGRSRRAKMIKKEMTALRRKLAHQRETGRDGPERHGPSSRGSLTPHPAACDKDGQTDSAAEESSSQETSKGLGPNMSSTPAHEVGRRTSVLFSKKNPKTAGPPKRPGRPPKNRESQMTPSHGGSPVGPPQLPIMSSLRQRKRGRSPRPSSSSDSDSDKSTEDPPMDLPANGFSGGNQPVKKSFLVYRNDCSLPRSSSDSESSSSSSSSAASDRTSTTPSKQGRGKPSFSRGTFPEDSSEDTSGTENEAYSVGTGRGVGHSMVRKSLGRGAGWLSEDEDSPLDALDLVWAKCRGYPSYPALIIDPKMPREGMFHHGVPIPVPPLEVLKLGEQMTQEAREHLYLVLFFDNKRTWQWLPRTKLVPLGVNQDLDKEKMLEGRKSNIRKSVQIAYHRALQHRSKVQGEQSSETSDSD
Series [13] deals with CREB-binding protein (Homo sapiens) (UniProt Q92793). Put plainly: Inhibition of human partial length CREBBP (R1081 to G1197 residues) expressed in bacterial expression system assessed as residual activity at 1 uM by BROMOscan assay relative to control.
Series [14] addresses Histone acetyltransferase KAT2B (Homo sapiens) (UniProt Q92831). Put plainly: Inhibition of human partial length PCAF (G715 to D831 residues) expressed in bacterial expression system assessed as residual activity at 1 uM by BROMOscan assay relative to control.
For series [15], the target named is SWI/SNF-related matrix-associated actin-dependent regulator of chromatin subfamily A member 4 (Homo sapiens) (UniProt P51532). Put plainly: Inhibition of human partial length SMARCA4 (A1448 to S1575 residues) expressed in bacterial expression system assessed as residual activity at 1 uM by BROMOscan assay relative to control.
Series [16] addresses Bromodomain and WD repeat-containing protein 1 (Homo sapiens) (UniProt Q9NSI6). Put plainly: Inhibition of human partial length WDR9 bromodomain 2 (A1310 to E1430 residues) expressed in bacterial expression system assessed as residual activity at 1 uM by BROMOscan assay relative to control.

ATPase family AAA domain-containing protein 2B (Homo sapiens), sequence (Q9ULI0 whole entry, the tested form may be a part): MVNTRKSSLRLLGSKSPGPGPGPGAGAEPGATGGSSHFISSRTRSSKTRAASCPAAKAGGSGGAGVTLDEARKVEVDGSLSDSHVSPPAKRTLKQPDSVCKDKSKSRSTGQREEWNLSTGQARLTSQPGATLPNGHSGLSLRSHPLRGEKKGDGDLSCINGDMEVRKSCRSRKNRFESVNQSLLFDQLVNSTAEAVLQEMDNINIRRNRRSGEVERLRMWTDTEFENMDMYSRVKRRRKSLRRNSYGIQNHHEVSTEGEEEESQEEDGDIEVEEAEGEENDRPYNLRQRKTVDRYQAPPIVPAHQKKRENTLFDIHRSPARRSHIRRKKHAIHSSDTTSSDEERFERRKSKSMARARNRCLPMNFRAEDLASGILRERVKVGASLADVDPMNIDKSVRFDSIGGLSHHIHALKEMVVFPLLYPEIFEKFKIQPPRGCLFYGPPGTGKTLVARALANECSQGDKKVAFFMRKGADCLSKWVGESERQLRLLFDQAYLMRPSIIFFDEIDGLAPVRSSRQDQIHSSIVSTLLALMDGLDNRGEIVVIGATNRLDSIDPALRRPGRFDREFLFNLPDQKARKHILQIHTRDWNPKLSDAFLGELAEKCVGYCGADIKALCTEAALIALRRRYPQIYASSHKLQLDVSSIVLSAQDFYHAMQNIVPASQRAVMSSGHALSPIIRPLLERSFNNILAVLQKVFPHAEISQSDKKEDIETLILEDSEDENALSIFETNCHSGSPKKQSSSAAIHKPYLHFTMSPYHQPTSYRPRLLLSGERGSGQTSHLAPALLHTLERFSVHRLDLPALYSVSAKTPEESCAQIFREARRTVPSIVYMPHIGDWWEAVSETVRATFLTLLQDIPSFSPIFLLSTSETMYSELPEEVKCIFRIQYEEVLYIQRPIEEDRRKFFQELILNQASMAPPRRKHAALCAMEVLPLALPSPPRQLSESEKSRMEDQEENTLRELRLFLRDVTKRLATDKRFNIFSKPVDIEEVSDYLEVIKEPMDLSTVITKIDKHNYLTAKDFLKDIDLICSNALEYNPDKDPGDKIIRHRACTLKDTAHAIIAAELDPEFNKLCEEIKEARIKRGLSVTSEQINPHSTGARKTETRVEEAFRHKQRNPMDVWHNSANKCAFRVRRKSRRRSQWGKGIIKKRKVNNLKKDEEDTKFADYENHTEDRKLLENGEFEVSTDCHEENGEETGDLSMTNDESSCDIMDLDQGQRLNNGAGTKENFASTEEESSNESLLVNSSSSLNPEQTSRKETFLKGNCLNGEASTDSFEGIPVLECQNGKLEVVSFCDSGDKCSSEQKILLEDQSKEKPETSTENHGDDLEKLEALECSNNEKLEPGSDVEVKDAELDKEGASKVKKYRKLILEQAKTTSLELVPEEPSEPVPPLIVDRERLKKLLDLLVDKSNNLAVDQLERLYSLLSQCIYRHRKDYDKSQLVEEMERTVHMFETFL
Histone acetyltransferase KAT2B (Homo sapiens), sequence (Q92831 whole entry, looked up, the tested form may be a part): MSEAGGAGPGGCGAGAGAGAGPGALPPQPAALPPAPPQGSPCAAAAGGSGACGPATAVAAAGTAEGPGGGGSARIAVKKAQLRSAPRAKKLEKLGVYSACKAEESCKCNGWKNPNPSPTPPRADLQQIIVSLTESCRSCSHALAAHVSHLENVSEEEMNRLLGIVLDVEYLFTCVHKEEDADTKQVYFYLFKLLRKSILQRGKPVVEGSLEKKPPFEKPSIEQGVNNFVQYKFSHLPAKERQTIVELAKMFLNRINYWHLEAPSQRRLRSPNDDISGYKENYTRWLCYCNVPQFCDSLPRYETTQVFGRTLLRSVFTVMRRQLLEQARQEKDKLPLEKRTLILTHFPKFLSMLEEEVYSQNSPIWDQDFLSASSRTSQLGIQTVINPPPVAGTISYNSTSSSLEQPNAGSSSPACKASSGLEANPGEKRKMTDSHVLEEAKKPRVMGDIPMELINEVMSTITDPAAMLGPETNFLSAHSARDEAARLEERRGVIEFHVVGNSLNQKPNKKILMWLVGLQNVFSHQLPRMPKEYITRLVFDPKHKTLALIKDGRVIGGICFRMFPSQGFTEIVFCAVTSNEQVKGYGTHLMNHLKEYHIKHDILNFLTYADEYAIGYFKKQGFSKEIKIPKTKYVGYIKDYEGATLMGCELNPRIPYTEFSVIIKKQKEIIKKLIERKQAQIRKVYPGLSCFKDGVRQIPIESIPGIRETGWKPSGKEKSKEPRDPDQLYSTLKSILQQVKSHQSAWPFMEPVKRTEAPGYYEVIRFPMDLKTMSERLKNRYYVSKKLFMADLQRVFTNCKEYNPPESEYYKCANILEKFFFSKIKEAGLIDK
Bromodomain-containing protein 9 (Homo sapiens), sequence (Q9H8M2 whole entry, the tested form may be a part): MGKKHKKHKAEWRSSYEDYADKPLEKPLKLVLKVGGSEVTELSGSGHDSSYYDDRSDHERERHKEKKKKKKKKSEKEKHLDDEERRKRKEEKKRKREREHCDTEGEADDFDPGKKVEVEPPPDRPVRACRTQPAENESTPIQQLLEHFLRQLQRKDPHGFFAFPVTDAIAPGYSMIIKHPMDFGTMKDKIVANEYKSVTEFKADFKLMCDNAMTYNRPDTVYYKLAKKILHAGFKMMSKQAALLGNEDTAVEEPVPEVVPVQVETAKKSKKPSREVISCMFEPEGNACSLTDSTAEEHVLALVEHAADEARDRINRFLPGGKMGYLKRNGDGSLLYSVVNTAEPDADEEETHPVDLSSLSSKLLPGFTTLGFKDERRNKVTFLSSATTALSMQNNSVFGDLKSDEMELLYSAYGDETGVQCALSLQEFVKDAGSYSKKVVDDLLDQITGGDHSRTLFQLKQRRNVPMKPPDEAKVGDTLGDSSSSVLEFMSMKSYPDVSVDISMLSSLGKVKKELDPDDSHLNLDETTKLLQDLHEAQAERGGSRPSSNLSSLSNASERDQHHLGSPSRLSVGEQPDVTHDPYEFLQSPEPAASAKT

On to `COc1ccccc1S(=O)(=O)Nc1ccc2c(c1)CN(C)C(=O)N2`, for which the concentration for 50% growth inhibition (GI50) was determined as 1.8 µM with A498 [1]; 4.6 µM in the series with K562; 8.5 µM in the series on NCI-H23; 10.7 µM with KM12; 12 µM in the series on SW-620; 2.9 µM with M14 [4]. The results for the GI50 in the series with UACC-62, with PC-3 and in the series with MDA-MB-468 were 0.7 µM, 28.2 µM and 1.5 µM, respectively. Moreover, the TGI in the series with A498 [1] is 6 µM; in the series with MDA-MB-468 it was 47.9 µM. Besides, the inhibition of growth at 10 µM in the series on SNB-19 was 45.9%; in the series on M14 [2] it was 52.2%; in the series with A498 [3] it was 103%; in the series on ACHN, 65.3%; with RXF 393, 26.7%.
For the compound `Cc1noc(C)c1-c1cc(O)cc(C(O)c2ccccc2)c1` (stereo not drawn), the half-life at 3 µM in series [5] is 39.8 min. In addition, in [6], the microsomal CLint at 3 µM came out at 34.8 µL/min/mg. In addition, the GI50 in the series on A498 [1] was 1.58 to 2.6 µM; in the series with K562 it was 8.69 µM; in the series with HCC 2998, 8.55 µM; in the series on KM12, 8.2 µM; with SW-620, 24.5 µM; in the series on Malme-3M, 28.9 µM. The figures for the GI50 in the series with M14 [4] and in the series with MDA-MB-468 were 4.48 µM and 1.89 µM, respectively. The results for the TGI in the series with A498 [1] and with MDA-MB-468 were 20.3 µM and 40.6 µM, respectively. The inhibition of growth at 10 µM turned out to be 47.3% in the series on SNB-19, 44% in the series on M14 [2], 103% with A498 [3] and 39.4% in the series with ACHN. Moreover, the Activity in series [7] turned out to be 66%; in series [8] it was 1.4%; in [9], 3.7%; in series [10], 0.2%; in series [11], 100%; in series [12], 8.8%. Besides, the Activity at Peregrin (Homo sapiens) was determined as 100%; in series [13], 43%; in series [14] it was 93%; in [15] it was 100%; in series [16] it was 100%.
